Experimental data from ChEMBL document CHEMBL1137383, “New efficient substrates for semicarbazide-sensitive amine oxidase/VAP-1 enzyme: analysis by SARs and computational docking” (J Med Chem, 2006).

Key:
[1] = substrate: NCc1ccccc1; assay: (§1) Binding affinity to human SSAO
How it was run: (§2)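 Recombinant human VAP-1 (0.1 µg protein/assay), Amplex Red/HRP H2O2 fluorimetry in 0.2 mol/L phosphate pH 7.4, 37 °C, 50 min; semicarbazide-insensitive H2O2 subtracted. Km and Vmax from nonlinear Michaelis-Menten fit across substrate concentrations; means of four independent measurements.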

[2] = substrate: NCCc1ccc(F)cc1; assay: as §1; how it was run: as §2
[3] = substrate: NCc1cccc(CNC(=O)c2ccccc2)c1; assay: as §1; how it was run: as §2
[4] = substrate: Cc1ccc(CN)cc1F; assay: as §1; how it was run: as §2
[5] = substrate: NCc1cccc(CNC(=O)CI)c1; assay: as §1; how it was run: as §2
[6] = substrate: NCCc1ccccc1; assay: as §1; how it was run: as §2
[7] = substrate: NCCCc1ccccc1; assay: as §1; how it was run: as §2
[8] = substrate: C=CCOC(=O)NCc1cccc(CN)c1; assay: as §1; how it was run: as §2
[9] = substrate: NCCCCc1ccccc1; assay: as §1; how it was run: as §2
[10] = substrate: NCc1ccc(F)cc1; assay: as §1; how it was run: as §2
[11] = substrate: NCc1ccccc1; assay: (§3) Binding affinity to mouse SSAO
How it was run: (§4)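 Mouse adipose membranes (1 µg protein/assay) assayed by Amplex Red/HRP H2O2 fluorimetry, 0.2 mol/L phosphate pH 7.4, 37 °C, 50 min, semicarbazide-insensitive signal subtracted. Km and Vmax by nonlinear Michaelis-Menten fitting; means of four independent measurements.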

[12] = substrate: NCCc1ccc(F)cc1; assay: as §3; how it was run: as §4
[13] = substrate: NCc1cccc(CNC(=O)c2ccccc2)c1; assay: as §3; how it was run: as §4
[14] = substrate: Cc1ccc(CN)cc1F; assay: as §3; how it was run: as §4
[15] = substrate: NCc1cccc(CNC(=O)CI)c1; assay: as §3; how it was run: as §4
[16] = substrate: NCCc1ccccc1; assay: as §3; how it was run: as §4
[17] = substrate: NCCCc1ccccc1; assay: as §3; how it was run: as §4
[18] = substrate: C=CCOC(=O)NCc1cccc(CN)c1; assay: as §3; how it was run: as §4
[19] = substrate: NCCCCc1ccccc1; assay: as §3; how it was run: as §4
[20] = substrate: NCc1ccc(F)cc1; assay: as §3; how it was run: as §4

| Protein | Km [1] | Km [2] | Km [3] | Km [4] | Km [5] | Km [6] | Km [7] | Km [8] | Km [9] | Km [10] | Km [11] | Km [12] | Km [13] | Km [14] | Km [15] | Km [16] | Km [17] | Km [18] | Km [19] | Km [20] |
| --- | --- | --- | --- | --- | --- | --- | --- | --- | --- | --- | --- | --- | --- | --- | --- | --- | --- | --- | --- | --- |
| Amine oxidase [copper-containing] 3 (Homo sapiens), Q16853 (protein) MNQKTILVLLILAVITIFALVCVLLVGRGGDGGEPSQLPHCPSVSPSAQPWTHPGQSQLFADLSREELTAVMRFLTQRLGPGLVDAAQARPSDNCVFSVELQLPPKAAALAHLDRGSPPPAREALAIVFFGRQPQPNVSELVVGPLPHPSYMRDVTVERHGGPLPYHRRPVLFQEYLDIDQMIFNRELPQASGLLHHCCFYKHRGRNLVTMTTAPRGLQSGDRATWFGLYYNISGAGFFLHHVGLELLVNHKALDPARWTIQKVFYQGRYYDSLAQLEAQFEAGLVNVVLIPDNGTGGSWSLKSPVPPGPAPPLQFYPQGPRFSVQGSRVASSLWTFSFGLGAFSGPRIFDVRFQGERLVYEISLQEALAIYGGNSPAAMTTRYVDGGFGMGKYTTPLTRGVDCPYLATYVDWHFLLESQAPKTIRDAFCVFEQNQGLPLRRHHSDLYSHYFGGLAETVLVVRSMSTLLNYDYVWDTVFHPSGAIEIRFYATGYISSAFLFGATGKYGNQVSEHTLGTVHTHSAHFKVDLDVAGLENWVWAEDMVFVPMAVPWSPEHQLQRLQVTRKLLEMEEQAAFLVGSATPRYLYLASNHSNKWGHPRGYRIQMLSFAGEPLPQNSSMARGFSWERYQLAVTQRKEEEPSSSSVFNQNDPWAPTVDFSDFINNETIAGKDLVAWVTAGFLHIPHAEDIPNTVTVGNGVGFFLRPYNFFDEDPSFYSADSIYFRGDQDAGACEVNPLACLPQAAACAPDLPAFSHGGFSHN | 224 µM | 1900 µM | 630 µM | 405 µM | 525 µM | 3720 µM | 1670 µM | 569 µM | 280 µM | 205 µM |  |  |  |  |  |  |  |  |  |  |
| Amine oxidase [copper-containing] 3 (Mus musculus), O70423 (protein) MTQKTTLVLLALAVITIFALVCVLLAGRSGDGGGLSQPLHCPSVLPSVQPRTHPSQSQPFADLSPEELTAVMSFLTKHLGPGLVDAAQARPSDNCVFSVELQLPAKAAALAHLDRGGPPPVREALAIIFFGGQPKPNVSELVVGPLPHPSYMRDVTVERHGGPLPYYRRPVLDREYQDIEEMIFHRELPQASGLLHHCCFYKHQGQNLLTMTTAPRGLQSGDRATWFGLYYNLSGAGFYPHPIGLELLIDHKALDPALWTIQKVFYQGRYYESLTQLEDQFEAGLVNVVLVPNNGTGGSWSLKSSVPPGPAPPLQFHPQGPRFSVQGSQVSSSLWAFSFGLGAFSGPRIFDIRFQGERVAYEISVQEAIALYGGNSPASMSTCYVDGSFGIGKYSTPLIRGVDCPYLATYVDWHFLLESQAPKTLRDAFCVFEQNQGLPLRRHHSDFYSHYFGGVVGTVLVVRSVSTLLNYDYIWDMVFHPNGAIEVKFHATGYISSAFFFGAGEKFGNRVGAHTLGTVHTHSAHFKVDLDVAGLKNWAWAEDMAFVPTIVPWQPEYQMQRLQVTRKLLETEEEAAFPLGGATPRYLYLASNHSNKWGHRRGYRIQILSFAGKPLPQESPIEKAFTWGRYHLAVTQRKEEEPSSSSIFNQNDPWTPTVNFTDFISNETIAGEDLVAWVTAGFLHIPHAEDIPNTVTAGNSVGFFLRPYNFFDEDPSFHSADSIYFREGQDATACEVNPLACLSQTATCAPEIPAFSHGGFAYRDN |  |  |  |  |  |  |  |  |  |  | 15.4 µM | 88.8 µM | 12.8 µM | 14.8 µM | 29.8 µM | 34.8 µM | 27 µM | 11.5 µM | 11.3 µM | 15.7 µM |
